Experimental data as given in publication PMC12804367 (ESMO Open, 2025).
Where “and” joins values, the source holds several entries; their conditions need not be identical. Equal entries are not always repeated. Entries after “also recorded” stand apart in the source; their conditions may differ. Where two headings read alike, the source gives them in different places. Marks after values point to notes of the source that are not given here.

Assays:
[1] = system: patients with advanced or metastatic solid tumors; experiment: Safety, tolerability and DLTs; format: in vivo, human
In short: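 3 + 3 escalation starting at 16 mg/day once daily or 24 mg/day intermittent (4 days on/3 days off) in 21-day cycles. AEs graded by CTCAE v5.0. DLTs were selected lab abnormalities or AEs at least possibly drug-related during cycle 1, assessed in patients with a DLT or ≥80% of planned doses taken.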

advanced solid tumors = details: cited from earlier work
Plasma pharmacokinetics = format: in vivo, human
In short: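 Dose-escalation patients had blood drawn predose and 0.5, 1, 2, 3, 4, 6 and 24 h post-dose on cycle 1 day 1, and on cycle 1 day 8 for once-daily dosing only. Plasma parameters came from noncompartmental analysis in patients with evaluable plasma concentration data. Values are geometric means with geometric CV%, plus day 8/day 1 accumulation ratios of Cmax and AUC0-24.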

[2] = Japanese phase I study; cited from earlier work
[3] = system: advanced or metastatic solid tumors; experiment: Antitumor activity per RECIST v1.1; format: in vivo, human
In short: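 Open-label, single-arm, 3 + 3 dose-escalation lead-in. Adults with advanced or metastatic solid tumors that had progressed on standard therapy and had ≥1 lesion per RECIST v1.1. Test compound given once daily (16 or 20 mg) or 4 days on/3 days off (24 or 28 mg) in 21-day cycles until progression or toxicity. Response, DCR and PFS were assessed in all dosed patients, with 95% CI.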

kinases = details: cited from earlier work
[4] = system: refractory gastrointestinal cancers / advanced solid tumors; details: cited from earlier work
[5] = dose escalation o.d. 20 mg (n = 6)
[6] = dose escalation o.d. total (n = 9), any grade
[7] = dose escalation o.d. total (n = 9), grade ≥3
[8] = two intermittent dosing groups (n = 7)
[9] = cycle 1 day 1, 16 mg o.d., individual values (N = 2)
[10] = cycle 1 day 1, 20 mg o.d., N = 6, geometric mean (CV%)
[11] = cycle 1 day 1, 24 mg intermittent, N = 4, geometric mean (CV%)
[12] = cycle 1 day 1, 28 mg intermittent, N = 3, geometric mean (CV%)
[13] = cycle 1 day 8, 16 mg o.d., N = 3, geometric mean (CV%)
[14] = cycle 1 day 8, 20 mg o.d., N = 6, geometric mean (CV%)
[15] = one patient, germline PTEN mutation, metaplastic breast cancer, 20 mg o.d.

SMILES: C[C@]1(O)C[C@@](N)(c2ccc(-c3nc4n(c3-c3ccccc3)COc3ccncc3-4)cc2)C1 [TAS-117]
- TRAE: Fatigue [1, 5]: 2 (33.3) n (%)
- TRAE: Hyperglycemia [1, 5]: 1 (16.7) n (%)
- TRAE: Nausea [1, 5]: 1 (16.7) n (%)
- TRAE: Pruritus [1, 5]: 1 (16.7) n (%)
- TRAE: Rash [1, 5]: 4 (66.7) n (%)
- TRAE: Rash maculopapular [1, 5]: 1 (16.7) n (%)
- Patients with any TRAE [1, 6]: 8 (88.9) n (%)
- TRAE: Decreased appetite [1, 6]: 1 (11.1) n (%)
- TRAE: Diarrhea [1, 6]: 2 (22.2) n (%)
- TRAE: Fatigue [1, 6]: 2 (22.2) n (%)
- TRAE: Hyperglycemia [1, 6]: 2 (22.2) n (%)
- TRAE: Nausea [1, 6]: 1 (11.1) n (%)
- TRAE: Pruritus [1, 6]: 1 (11.1) n (%)
- TRAE: Rash [1, 6]: 6 (66.7) n (%)
- TRAE: Rash maculopapular [1, 6]: 1 (11.1) n (%)
- Patients with any TRAE [1, 7]: 5 (55.6) n (%)
- TRAE: Fatigue [1, 7]: 1 (11.1) n (%)
- TRAE: Rash [1, 7]: 2 (22.2) n (%)
- TRAE: Rash maculopapular [1, 7]: 1 (11.1) n (%)
- Patients who experienced a DLT ([1]; dose-escalation part, assessable patients (n = 16), cycle 1): three
- TEAEs leading to death ([1]; either dosing regimen): No TEAEs leading to death
- Patients with dose interruption due to an AE ([1]; intermittent dosing groups): 57.1%
- Patients with dose reductions due to an AE ([1]; intermittent dosing groups): 42.9%
- Patients with treatment discontinued due to a TRAE ([1]; intermittent dosing groups, grade 3 skin exfoliation at 28 mg): 14.3%
- Patients with treatment-related serious AEs ([1]; o.d. dosing groups, all at 20 mg o.d.): three
- Patients with AEs leading to dose interruptions ([1]; o.d. dosing regimen): 66.7%
- Patients with AEs leading to dose reductions ([1]; o.d. dosing regimen): 0%
- TRAE: Diarrhea ([1]; o.d. dosing regimen (n = 9)): 22.2%
- TRAE: Fatigue ([1]; o.d. dosing regimen (n = 9)): 22.2%
- TRAE: Hyperglycemia ([1]; o.d. dosing regimen (n = 9)): 22.2%
- TRAE: Rash ([1]; o.d. dosing regimen (n = 9)): 66.7%
- Grade ≥3 TRAE: stomatitis [1, 8]: 28.6%
- Grade ≥3 TRAEs [1, 8]: 42.9%
- TRAE: Decreased appetite [1, 8]: 28.6%
- TRAE: Fatigue [1, 8]: 57.1%
- TRAE: Hyperglycemia [1, 8]: 42.9%
- TRAE: Pruritus [1, 8]: 57.1%
- TRAE: Rash [1, 8]: 57.1%
- TRAE: Stomatitis [1, 8]: 42.9%
- Objective responses (advanced solid tumors; PIK3CA-mutant endometrial cancer, 1 out of 16 patients): 6.3%
- Objective responses (advanced solid tumors; ovarian clear cell carcinoma, 3 out of 20 patients): 15%
- Antitumor activity and safety (advanced solid tumors; patients with advanced solid tumors): preliminary antitumor activity and a manageable safety profile
- Total exposure per week, 16 mg o.d. compared with 24-mg intermittent dosing (Plasma pharmacokinetics; 16 mg o.d.): higher total exposure per week
- AUC0-24 (Plasma pharmacokinetics; [9]): 180.7 ng·h/mL and 244.3 ng·h/mL
- AUC0-last (Plasma pharmacokinetics; [9]): 180.7 ng·h/mL and 244.3 ng·h/mL
- Cmax (Plasma pharmacokinetics; [9]): 12.8 ng/mL and 14.5 ng/mL
- Tmax (Plasma pharmacokinetics; [9]): 3.05 h and 20.88 h
- AUC0-24 (Plasma pharmacokinetics; [10]): 333 (34.7) ng·h/ml
- AUC0-last (Plasma pharmacokinetics; [10]): 333 (34.7) ng·h/ml
- Cmax (Plasma pharmacokinetics; [10]): 21.5 (29.2) ng/ml
- Tmax (Plasma pharmacokinetics; cycle 1 day 1, 20 mg o.d., N = 6, median (range)): 2.06 (1.15-6.42) h
- AUC0-24 (Plasma pharmacokinetics; [11]): 412.8 (30.6) ng·h/ml
- AUC0-last (Plasma pharmacokinetics; [11]): 290.5 (86) ng·h/ml
- Cmax (Plasma pharmacokinetics; [11]): 23.2 (33.9) ng/ml
- Tmax (Plasma pharmacokinetics; cycle 1 day 1, 24 mg intermittent, N = 4, median (range)): 2 (1.98-3.65) h
- AUC0-last (Plasma pharmacokinetics; [12]): 426.3 (180.7) ng·h/ml
- Cmax (Plasma pharmacokinetics; [12]): 48.1 (35.9) ng/ml
- Tmax (Plasma pharmacokinetics; cycle 1 day 1, 28 mg intermittent, N = 3, median (range)): 2 (0.92-5.65) h
- AUC0-24 (Plasma pharmacokinetics; cycle 1 day 1, 28 mg intermittent, individual values (n = 2)): 754.4 ng·h/mL and 961.1 ng·h/mL
- AUC0-last (Plasma pharmacokinetics; [13]): 231.7 (157.2) ng·h/ml
- Cmax (Plasma pharmacokinetics; [13]): 33.3 (34.3) ng/ml
- Tmax (Plasma pharmacokinetics; cycle 1 day 8, 16 mg o.d., N = 3, median (range)): 4.08 (2-5.5) h
- AUC0-24 (Plasma pharmacokinetics; cycle 1 day 8, 16 mg o.d., individual value (n = 1)): 811.3 ^b ng·h/ml
- AUC0-24 (Plasma pharmacokinetics; [14]): 924 (54.5) ng·h/ml
- AUC0-last (Plasma pharmacokinetics; [14]): 924 (54.5) ng·h/ml
- Cmax (Plasma pharmacokinetics; [14]): 60.1 (58.8) ng/ml
- Tmax (Plasma pharmacokinetics; cycle 1 day 8, 20 mg o.d., N = 6, median (range)): 2.33 (1.02-5.58) h
- Exposure versus dose (Plasma pharmacokinetics; dose range 16-28 mg, cycle 1 day 1 and day 8): generally increased with increasing doses; also recorded: dose-dependent increases
- Accumulation of Cmax and AUC0-24 [2]: threefold to fourfold
- Median PFS ([3]; all cohorts, 95% CI 1.3-3.5 months): 2.7 months
- DCR ([3]; all patients, 95% CI 18.4% to 67.1%): 41.2%
- Patients with stable disease as best response ([3]; o.d. dosing, all at 20 mg): three
- Best overall response [3, 15]: stable disease
- Duration of stable disease / treatment, ongoing at data cut-off [3, 15]: 19.1 months
- Duration of stable disease / treatment as of manuscript drafting ([3]; one patient, germline PTEN mutation, metaplastic breast cancer, ongoing): > 3 years
- Objective response (RECIST v1.1, investigator assessment) ([3]; patients assessed, n = 15, dose escalation (all-comers)): None and no patients having a confirmed response
- Off-target inhibition of kinases (kinases): no observed off-target inhibition of kinases
- Patients who achieved a partial response ([4]; PIK3CA-mutant ovarian cancer): 1 patient
- Antitumor activity and toxicity ([4]; patients with refractory gastrointestinal cancers): limited antitumor activity and manageable toxicity
